The subject of series [1] is HCT-15. As to the kind of experiment: Effective dose against HCT-15 cell line. The conditions noted are these: Homo sapiens, read-out: ED50 (the source's name). Format: functional. In a few lines:
(§1)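 HCT-15 (MDR+) or NCI-H460 (MDR−) cells in growth medium treated with compounds over a range of concentrations for 48 h. Cells then trypsinized and counted per well with a Coulter counter. ED50 derived from cell number. Compounds at 1 μM or below were retested in both lines. Values reported as mean ± SD.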

In series [2] the test system is NCI-H460. As to the kind of experiment: Effective dose against NCI-H460 cell line. Format: functional. The note with it: Homo sapiens, read-out: ED50 (the source's name). In a few lines: as §1
The nature of series [3]: Volume of distribution following intravenous dosing, tested in vivo in mice. Format: ADME, organism-based. The conditions noted are these: mouse, read-out: Vc.
Series [4] in a line: Integrated compound concentration with respect to time following oral dosing, tested in vivo in mice. The series is classed as ADME, organism-based. The conditions noted are these: mouse.
Series [5] concerns Mus musculus. As to the kind of experiment: Time to maximum plasma concentration following oral dosing, tested in vivo in mice. The note with it: in vivo.
Series [6] in a line: Oral bioavailability in mouse. The series is classed as ADME, organism-based. The conditions noted are these: in vivo.
Series [7] relates to Mus musculus. As to the kind of experiment: (§2) Half-life following intravenous dosing, tested in vivo in mice. Format: ADME, organism-based.
Series [8] has as its system Mus musculus. Description: (§3) Area under the curve following intravenous dosing, integrated compound concentration with respect to time, tested in vivo in mice. Format: ADME, organism-based.
Series [9] has as its system Mus musculus. Description: (§4) Maximum plasma concentration following intravenous dosing, tested in vivo in mice. The series is classed as ADME, organism-based. More on the design: route intravenous. The note with it: in vivo.
Series [10] in a line: Time to maximum plasma concentration following oral dosing, tested in vivo in mice. The conditions noted are these: mouse, plasma.
The nature of series [11]: as §2. Format: ADME, organism-based. The note with it: mouse.
Series [12] in a line: as §3. The conditions noted are these: mouse. Format: ADME, organism-based.
A short description of series [13]: as §4. The series is classed as ADME, organism-based. Further details: route intravenous. The conditions noted are these: mouse, plasma.

Molecules are shown by their SMILES. pEC50: −log10 of the molar value.

Take `CC(=O)N1N=C(c2ccc(N(C)C)cc2)OC1c1cc(C)c(C)c(C)c1` (configuration not stated): the pEC50 was 5.82 in series [1] and 5.24 in [2].

On to `CCOC(=O)C(=O)N1N=C(c2ccc(N(C)C)cc2)OC1c1cc(OC)c(OC)c(OC)c1` (configuration not stated), for which the results for the pEC50 in series [1] and in [2] were 4.35 and 4.48, respectively.

As for `COc1cc(C2OC(c3ccccc3N(C)C)=NN2C(C)=O)cc(OC)c1OC` (configuration not stated), the pEC50 in [1] was 4.19; in series [2] it was 3.96.

Consider `CC(=O)O[C@H]1C(=O)[C@@]2(C)[C@H]([C@H](OC(=O)c3ccccc3)[C@]3(O)C[C@H](OC(=O)[C@H](O)[C@@H](NC(=O)c4ccccc4)c4ccccc4)C(C)=C1C3(C)C)[C@]1(OC(C)=O)CO[C@@H]1C[C@@H]2O` [PACLITAXEL], for which the results for the pEC50 in series [1] and in [2] were 6.27 and 7.82, respectively.

As to `COc1cc(C2SC(c3ccc(N(C)C)cc3)=NN2C(C)=O)cc(OC)c1OC` (configuration not stated), the results for the pEC50 in [1] and in series [2] were 6.21 and 6.46, respectively.

As for `COc1cc(-c2nnc(-c3ccc(N(C)C)cc3)o2)cc(OC)c1OC`, the pEC50 was 4.04 in [1] and 3.97 in [2].

Turning to `COc1cc(C2CN=C(c3ccc4[nH]ccc4c3)O2)cc(OC)c1OC` (configuration not stated), the results for the pEC50 in series [1] and in series [2] were 7.01 and 6.94, respectively.

Take `COc1cc(C2OC(c3ccc(N(C)C)cc3)=NN2C(=O)CNC(C)=O)cc(OC)c1OC` (configuration not stated): the results for the pEC50 in series [1] and in series [2] were 6.74 and 6.32, respectively.

`COc1cc(C2OC(c3ccc(N(C)C)cc3)=NN2C(=O)CN(C)C)cc(OC)c1OC` (configuration not stated): the results for the pEC50 in series [1] and in series [2] were 4.10 and 4.13, respectively.

Consider `COc1cc(C2OC(c3ccc(N(C)C)cc3)=NN2C(=O)CO)cc(OC)c1OC` (configuration not stated), for which the pEC50 is 7.59 in series [1] and 7.37 in series [2].

On to `COc1cc(C2OC(c3ccc(N(C)C)cc3)=NN2C(C)=O)cc(OC)c1OC` (configuration not stated), for which, in series [3], the Vd stood at 3.3 L/kg. In addition, the figures for the AUC in series [4] and in [8] were 155 ng·h/mL and 3170 ng·h/mL, respectively. In addition, the T max in [5] amounted to 24 min. The bioavailability in [6] was determined as 4.9%. The compound further returned a T1/2 in [7] of 66 min. Further, the pEC50 in [1] is 7.48; in series [2], 7.36. For the same compound, in series [9], the Cmax was determined as 113 ng/mL.

`COc1cc(C2CN=C(c3ccc4c(ccn4C)c3)O2)cc(OC)c1OC` (configuration not stated): the Vd in [3] came to 1.4 L/kg. The AUC in [4] came to 1780 ng·h/mL; in series [12], 5120 ng·h/mL. Moreover, the Tmax in series [10] was found to be 24 min. This compound returned a bioavailability in series [6] of 35%. Besides, in [11], the half-life was 114 min. The pEC50 in [1] is 7.74; in series [2] it was 7.55. The compound also showed a Cmax in series [13] of 799 ng/mL.

For `COC(=O)N1N=C(c2ccc(N(C)C)cc2)OC1c1cc(OC)c(OC)c(OC)c1` (configuration not stated), the pEC50 in series [1] was 4.40; in series [2], 3.97.

As for `COc1cc(C2OC(c3ccc(N(C)C)cc3)=NN2C(=O)CN)cc(OC)c1OC` (configuration not stated), the pEC50 in [1] was 6.19; in series [2] it was 6.18.

Consider `COC(=O)c1c(OC)cc(C2OC(c3ccc(N)c(C)c3)=NN2C(C)=O)cc1OC` (configuration not stated), for which the pEC50 is 6.55 in [1] and 6.29 in series [2].

With `COc1cc(C2COC(c3ccc(N(C)C)cc3)O2)cc(OC)c1OC` (configuration not stated), the figures for the pEC50 in series [1] and in series [2] were 5.62 and 5.08, respectively.

With `COc1cc(C2OC(c3ccc(N(C)C)cc3)=NN2C(=O)CN=[N+]=[N-])cc(OC)c1OC` (configuration not stated), the pEC50 in series [1] is 6.82; in series [2], 6.28.

Consider `COc1ccc(C2OC(c3ccc(N(C)C)cc3)=NN2C(C)=O)cc1OC` (configuration not stated), for which the pEC50 in series [1] is 5.09; in [2] it was 5.29.

As to `COc1cc(C2CN=C(c3ccc4c(c3)CCCN4C)O2)cc(OC)c1OC` (configuration not stated), the pEC50 in series [1] is 6.18; in series [2] it was 6.49.

Turning to `COc1cc(OC)c(C2OC(c3ccc(N(C)C)cc3)=NN2C(C)=O)c(OC)c1` (configuration not stated), the values for the pEC50 in [1] and in series [2] were 4.15 and 4.40, respectively.

Turning to `COc1cc(C2OC(c3ccc(N(C)C)cc3)=NN2C(C)=O)cc(OC)c1OC(C)=O` (configuration not stated), the pEC50 in [1] is 4.11; in series [2] it was 4.89.

For `COc1cc(C2OC(c3ccc(N(C)C)cc3)=NN2C(=O)COC(C)=O)cc(OC)c1OC` (configuration not stated), the pEC50 is 7.72 in [1] and 7.14 in series [2].

With `COc1cc(C2OC(c3ccc(N)c(C)c3)=NN2C(C)=O)cc(OC)c1OC` (configuration not stated), in series [3], the Vd amounted to 2.2 L/kg. The figures for the AUC in [4] and in series [8] were 147 ng·h/mL and 2109 ng·h/mL, respectively. Further, in [5], the T max worked out at 102 min. Further, in series [6], the bioavailability worked out at 7%. In addition, the T1/2 in series [7] was determined as 66 min. For the same compound, the pEC50 in series [1] was 7.38; in series [2] it was 7.23. This compound also displayed a Cmax in series [9] of 59 ng/mL.

As for `COc1cc(C2OC(c3ccc(N)c(C)c3)=NN2C(C)=O)cc2c1OCO2` (configuration not stated), the pEC50 in series [1] is 6.21; in series [2], 6.20.

For the compound `COc1ccc(C2=NCC(c3cc(OC)c(OC)c(OC)c3)O2)cc1N` (configuration not stated), the pEC50 in [1] was 7.09; in series [2] it was 7.14.

For the compound `COc1cc(C2CN=C(c3ccc(N(C)C)cc3)O2)cc(OC)c1OC` (configuration not stated), the Vd in [3] came out at 3.3 L/kg. Also, the AUC worked out at 1660 ng·h/mL in series [4] and 3410 ng·h/mL in series [12]. For the same compound, the Tmax in series [10] is 54 min. Moreover, in [6], the bioavailability was 49%. This compound had a half-life in series [11] of 48 min. The pEC50 is 6.92 in series [1] and 6.46 in [2]. The same compound yielded a Cmax in series [13] of 891 ng/mL.

For the compound `COc1cc(C2OC(c3cccc(N(C)C)c3)=NN2C(C)=O)cc(OC)c1OC` (configuration not stated), the values for the pEC50 in series [1] and in [2] were 6.80 and 6.59, respectively.

For `CCCCNC(=O)c1c(OC)cc(C2OC(c3ccc(N)c(C)c3)=NN2C(C)=O)cc1OC` (configuration not stated), the pEC50 in [1] is 3.75; in series [2] it was 4.22.

In the case of `COc1ccc(C2OC(c3ccc(N(C)C)cc3)=NN2C(C)=O)c(OC)c1OC` (configuration not stated), the pEC50 is 5.12 in series [1] and 5.17 in series [2].

Regarding `COc1cc(C2CN=C(c3ccc4c(c3)CCN4C)O2)cc(OC)c1OC` (configuration not stated), the pEC50 in [1] is 6.21; in series [2] it was 6.09.

As for `COc1cc(OC)c(C2OC(c3ccc(N)c(C)c3)=NN2C(C)=O)cc1OC` (configuration not stated), the pEC50 in [1] was 3.70; in series [2], 3.00.

On to `COc1cc(-c2nnc(-c3ccc(N(C)C)cc3)s2)cc(OC)c1OC`, for which the values for the pEC50 in series [1] and in [2] were 3.64 and 3.00, respectively.

As for `COc1cc(C2OC(c3ccc(N(C)C)cc3)=NN2C(=O)CNC=O)cc(OC)c1OC` (configuration not stated), the pEC50 in series [1] was 7.46; in series [2] it was 7.40.

Consider `COc1cc(-c2cc(-c3ccc(N)c(C)c3)nn2C(C)=O)cc(OC)c1OC`, for which the figures for the pEC50 in series [1] and in series [2] were 3.44 and 3.00, respectively.

Turning to `COc1cc(C2CN=C(c3ccc4nc(O)oc4c3)O2)cc(OC)c1OC` (configuration not stated), the pEC50 was 5.37 in series [1] and 4.14 in [2].

As to `COc1cc(C2OC(c3ccc(N(C)C)cc3)=NN2C=O)cc(OC)c1OC` (configuration not stated), the results for the pEC50 in series [1] and in series [2] were 7.02 and 6.92, respectively.

Regarding `COc1cc(C2CN=C(c3ccc(C)c(N)c3)O2)cc(OC)c1OC` (configuration not stated), the results for the pEC50 in series [1] and in series [2] were 7.09 and 7.20, respectively.

As a reminder, the AUC is concentration integrated over time. A higher AUC goes with high exposure. A word on the bioavailability: it is dose-corrected exposure relative to a reference, in per cent. High values mean much systemic uptake, low ones little systemic uptake. By Cmax is commonly meant the maximum level reached in the sampled fluid or tissue. One may read the Tmax as the time from dosing to the highest level. In general, half-life refers to the time needed for the level to fall by half in the phase considered.

These data come from ChEMBL document CHEMBL1134306, “New antimitotic agents with activity in multi-drug-resistant cell lines and in vivo efficacy in murine tumor models” (J Med Chem, 2001).
